High-throughput results as filed in PubChem BioAssay.
This is a sample that favours compounds with a hit; in the whole collection about 2.9% have one here.
DNA FID counter – counter-screen for HCV NS3 helicase inhibitors: DNA intercalator displacement | DNA fluorescent intercalator displacement, fluorescence | inhibition, % at 7.9 µM | 290,000 tested, 0.17% active; in the data active = inhibition above about 37%;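 also: 0% = vehicle and 100% = reference compound; higher means more ethidium bromide displaced from hairpin DNA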
IMP-1 inh – blocks Pseudomonas aeruginosa IMP-1 metallo-beta-lactamase; 290,000 tested, 0.45% active; purified IMP-1, nitrocefin hydrolysis, epi-absorbance fluorescence; inhibition, % at 5.6 µM; AID 1556;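 active = inhibition above the mean plus 3 SD of all compounds in the same screening run, cut at about 4.5% in these data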;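 also: 0% = IMP-1 with DMSO and 100% = DMSO wells lacking enzyme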
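System – purified recombinant IMP-1 beta-lactamase · Input – IMP-1 dispensed at 0.2 nM · Timing – 15 min preincubation plus 25 min reaction at 25 °C · Signal – Epi-absorbance fluorescence, 480 nm excitation, 530 nm emission · Measure – percent IMP-1 inhibition derived from blank-referenced optical density · Controls – Enzyme-plus-DMSO low control, enzyme-free DMSO high control · Replication – singlicate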
UBC9 SUMO inh – SUMOylation inhibition | inhibition, % at 35 µM | P63279 | 290,000 tested, 0.36% active | HTRF SUMOylation assay, SAE1/SAE2 + UBC9, in vitro; in the data active = inhibition above about 50%, passing the limit was not always enough
Target sequence (P63279 whole entry, looked up): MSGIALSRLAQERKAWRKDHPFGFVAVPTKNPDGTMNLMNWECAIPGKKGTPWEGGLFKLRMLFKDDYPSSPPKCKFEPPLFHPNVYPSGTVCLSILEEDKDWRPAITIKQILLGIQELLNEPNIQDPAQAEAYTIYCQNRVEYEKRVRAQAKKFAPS
VIM-2 inh – blocks Pseudomonas aeruginosa VIM-2 metallo-beta-lactamase. purified VIM-2, nitrocefin hydrolysis, epi-absorbance fluorescence. inhibition, % at 5.6 µM. 290,000 tested, 0.89% active. AID 1527;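 active = inhibition above the mean of all tested compounds plus 3 SD, cutoff set per screening run, cut at about 7.5% in these data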;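 also: red hydrolysis product quenches plate fluorescence so inhibitors raise well fluorescence; 0% = enzyme with DMSO and 100% = DMSO without enzyme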
NALP1 inh – blocks the NALP1 inflammasome reconstituted in yeast | S. cerevisiae NALP1/ASC/caspase-1 growth, X-gal OD620, 72 h | inhibition, % at 10 µM | 280,000 tested, 0.61% active; in the data active = inhibition mostly above about 24%, no sharp cut-off; inactive = mostly below about 32%
SUMO Mot1 rescue – blocks SUMOylation pathway, rescuing yeast Mot1-301 growth. 320,000 tested, 1% active. growth rescue, % at 18.8 µM. S. cerevisiae Mot1-301 growth rescue, ATP luminescence, 38.5C; percent above DMSO median, 100 means doubled;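 active = every valid replicate shows activation above 250% relative to neutral control wells; inactive = the rest, any valid replicate at or below 250%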;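 also: OY570 slx delta 5 strain wells were the positive control but not used for scaling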
The depositor's hits bear a star; . = no result shown; + = active, no number; ! = a repeat was not active.

SMILES	DNA FID counter	IMP-1 inh	UBC9 SUMO inh	VIM-2 inh	NALP1 inh	SUMO Mot1 rescue
CS(=O)(=O)Nc1cccc(C(=O)OCCCOc2ccc(F)cc2)c1	-19	-4	2	2	3	21
CCN(CCNC(=O)C1CCN(Cc2nc(-c3ccc(Cl)cc3)oc2C)CC1)c1ccccc1	44*	-6	14	-2	34	43
Cc1csc2nc3ccccc3c(=O)n12	3	0	9	7.8*	-4	-10
Cc1cc(C(=O)N/N=C/c2cc(Br)ccc2OC(=O)c2ccc(Br)cc2)n[nH]1	-4	-3	67*	-2	27	4
Cc1ccccc1NC(=O)c1ccc(N/N=C/c2ccccc2O)c([N+](=O)[O-])c1	2	-2	57*	0	12	-11
CCc1cc2c3c(c1)C1(C(=O)N3C(C)(C)CC2C)C(C#N)=C(N)N2C(=C1C#N)Nc1ccccc12 (stereo not drawn)	-20	-3	-5	-2	39	608*
COc1ccc(N2CCN(C3CCCN(Cc4ccc(F)c(F)c4)C3)CC2)cc1 (stereo not drawn)	1	-3	0	-2	-11	13
CCc1cccc(C)c1NC(=O)COC(=O)c1cc([N+](=O)[O-])ccc1N1CCOCC1	.	.	.	.	.	9
COc1ccc(-c2nc(C#N)c(N3CCN(C(=O)c4ccco4)CC3)o2)cc1OC	-18	7.7*	8	0	-8	3
COc1ccc(C(=O)c2c(NC(C)=O)sc3c2CCN(C(=O)OC(C)(C)C)C3)cc1	-28	-2	-5	-2	44*	-12
CCCCC(=O)Nc1cc(N(C)C)nc2ccccc12	24	0	24	5	7	79
Cc1cc(NCCN2CCOCC2)n2c(nc3ccccc32)c1C#N	6	-5	33	7	8	-15
O=[N+]([O-])c1ccc(/C=N/n2cnc3ccccc32)s1	6	-1	7	-1	54*	378*
CCN1CCN(c2ncnc3c2sc(=S)n3-c2ccccc2)CC1	-8	-2	19	-4	44*	4
Cn1cccc1CC(=O)N/N=C/c1cc([N+](=O)[O-])ccc1Cl	0	-1	36	-3	8	239
COc1ccc(Cl)cc1S(=O)(=O)NC(C)C(=O)NCCCn1ccnc1 (stereo not drawn)	.	.	.	.	.	-6
COc1ccc(-c2noc(CSc3nc(-c4ccccc4)cc(=O)[nH]3)n2)cc1	-1	0	4	-7	40*	41
N=c1c(C(=O)NC2CCCCC2)cc2c(=O)n3ccccc3nc2n1Cc1ccccc1	8	-2	11	6	6	8
Cc1nn(C)c(C)c1S(=O)(=O)N(CC(=O)NCCCN1CC(C)CC(C)C1)c1ccc(C(C)C)cc1 (stereo not drawn)	40*	1	7	0	15	34
CCCCCn1c(=O)[nH]c2cc(C(=O)NCCCN3CCC(C)CC3)ccc2c1=O	22	-4	30	2	32*	8
COc1ccc(Cn2c(C)nnc2-c2cnn(C)c2N)cc1	-2	-2	-2	-3	12	5
O=C1N=c2ccccc2=C1c1sc(NS(=O)(=O)c2ccccc2)nc1O	-12	-1	4	-2	-8	-5
Cc1cccc(N2C(=O)CC(Sc3nccc(C)n3)C2=O)c1 (stereo not drawn)	-1	-3	-3	-1	6	-17
Cn1c2ccc(F)cc2c2nnc(SCCN3CCOCC3)nc21	-5	-2	-2	7.8*	2	.
CCc1c(O)nc(SCC(=O)Nc2ccccc2OC)[nH]c1=O	-1	-4	7	-3	-3	-14
SMILES	DNA FID counter	IMP-1 inh	UBC9 SUMO inh	VIM-2 inh	NALP1 inh	SUMO Mot1 rescue
COc1ccc(-c2sc(Nc3ccc(F)c(F)c3F)nc2CCC(=O)NN)cc1	-6	-3	-16	-4	-11	13
Cc1ccccc1OCc1n(CC(=O)OC2CC(C)CCC2C(C)C)c2ccccc2[n+]1C (stereo not drawn)	38*!	-1	2	-3	15	9
CCOc1ccc(/C=C2\SC(=S)NC2=O)cc1OC	-13	-4	16	-3	-16	46
Cc1cccc(N2CCN(c3ccc4cc(S(=O)(=O)N5CCCCC5)ccc4n3)CC2)c1C	-3	-2	8	-1	1	-6
COc1ccc(NC(=O)Cn2c(=O)sc3ccccc32)c(OC)c1	-6	-2	17	-3	39*	-19
CN(C)C(=O)c1ccc(NC(=O)c2ccc(-c3ccc(Cl)cc3)o2)cc1	.	.	.	.	.	241
O=C(/C=C/c1cccs1)c1ccc([N+](=O)[O-])cc1	9	0	22	3	43*	-7
CCCOc1ccc(C(=O)N/N=C/c2ccc(-c3ccc(S(=O)(=O)Nc4ncccn4)cc3)o2)cc1	-37	-5	-15	-5	43*	-20
CCN(CC)CCn1c2ccccc2c2nc3ccc([N+](=O)[O-])cc3cc21	44*	0	26	0	15	11
COCCn1c(-c2ccccc2)cnc1SCC(=O)Nc1cccc2ccccc12	-31	0	9	1	74*	0
FC(F)(F)c1cccc(NC(=S)NNC(=S)Nc2cccc(C(F)(F)F)c2)c1	26	-2	-18	-5	-1	240
O=C(Nc1ccccc1C(=O)O)/C(=C/c1ccc([N+](=O)[O-])cc1)NC(=O)c1ccc(Br)o1	-15	-2	23	-3	12	33
Cc1ccc(-c2ccc(S(=O)(=O)Nc3cccnc3)cc2)cc1	-15	-2	24	-2	6	112
Cc1ccn2c(Nc3ccc4c(c3)OCO4)c(-c3ccccn3)nc2c1	2	-5	45	39*	9	10
COCCC(=O)N1CCC(Oc2ccc(C(=O)N(C)C3CCCCC3)cc2)CC1	-37	-3	12	-4	7	-1
O=C(N/N=C/c1ccc(Cl)c([N+](=O)[O-])c1)c1cc(-c2ccc3c4c(cccc24)CC3)n[nH]1	-6	-4	51*	-2	.	0
COc1cc(Nc2c3c(nc4ccccc24)CCC3)cc(OC)c1OC	-1	-2	16	2	0	10
O=C(O)C(c1ccccc1)N1C(=O)/C(=C\c2ccc(-c3ccccc3Cl)o2)SC1=S (stereo not drawn)	23	9.4*	24	0	8	-15
CCOC(=O)C(C)Sc1nnc2c3ccccc3n(C)c2n1 (stereo not drawn)	-24	-5	9	8.8*	7	-9
CCCCN(CC)CCNC(=O)c1cc2c(=O)[nH]c3ccccc3c2s1	9	-4	9	7	6	-6
C/C(=N\Nc1ccc(Cl)c(C(=O)O)c1)c1ccccn1	-3	-2	10	-2	-10	-12
COC(=O)C(C)Sc1nc2c(c(=O)[nH]c(=O)n2C)n1CCC(C)C (stereo not drawn)	-27	-1	-4	1	-76	2
